Sampled rows, rich in hits. Any-hit rate of the full collection: about 2.8%.
PAFAH2 inh – PAFAH2 enzyme inhibitors, primary screen, biochemical, fluorescence polarization, human; Platelet-activating factor acetylhydrolase 2, cytoplasmic (Homo sapiens), Q99487; recombinant PAFAH2, FP-rhodamine activity probe; inhibition, % at 3.39 µM; hit rate 0.99% among 340,000;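 active means inhibition above the mean over all tested compounds plus 3 SD, cut at about 30% in these data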;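 further: inhibitors block probe labeling of enzyme so polarization drops; 0% = enzyme with DMSO and 100% = wells lacking PAFAH2 protein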
HTRA1 inhibitor – HTRA1 serine protease inhibitors, primary screen, biochemical, fluorescence polarization, HTS; recombinant HTRA1, FP-rhodamine activity-based probe; inhibition, % at 5.96 µM; hit rate 0.5% among 340,000; AID 504803, 2011; in the data active means inhibition above about 36%;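 further: 0% = enzyme with DMSO and 100% = wells lacking enzyme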
Target sequence (Q92743 whole entry, looked up): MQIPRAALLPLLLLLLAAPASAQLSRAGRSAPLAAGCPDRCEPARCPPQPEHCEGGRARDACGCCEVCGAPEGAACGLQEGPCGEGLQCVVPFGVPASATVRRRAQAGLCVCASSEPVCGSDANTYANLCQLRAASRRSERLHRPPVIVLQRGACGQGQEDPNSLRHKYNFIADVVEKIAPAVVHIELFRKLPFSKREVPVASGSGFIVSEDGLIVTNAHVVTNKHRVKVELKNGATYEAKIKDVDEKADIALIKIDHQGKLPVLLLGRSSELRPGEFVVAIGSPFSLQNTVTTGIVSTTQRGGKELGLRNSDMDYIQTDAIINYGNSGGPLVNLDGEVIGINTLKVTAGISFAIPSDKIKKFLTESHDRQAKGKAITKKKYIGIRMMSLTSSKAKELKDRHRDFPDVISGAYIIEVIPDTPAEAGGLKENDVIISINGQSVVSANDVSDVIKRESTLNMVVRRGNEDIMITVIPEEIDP
PAFAH1B2 FP inh – PAFAH1B2 enzyme inhibitors, primary screen, biochemical, fluorescence polarization, human. Platelet-activating factor acetylhydrolase IB subunit alpha2 (Homo sapiens), P68402. recombinant PAFAH1B2, FP-rhodamine activity probe. inhibition, % at 3.39 µM. hit rate 1.2% among 340,000;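 active means inhibition above the mean of all tested compounds plus 3 SD, cut at about 24% in these data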;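 further: 0% = enzyme with DMSO and 100% = wells lacking PAFAH1B2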
Target sequence (P68402 whole entry, looked up): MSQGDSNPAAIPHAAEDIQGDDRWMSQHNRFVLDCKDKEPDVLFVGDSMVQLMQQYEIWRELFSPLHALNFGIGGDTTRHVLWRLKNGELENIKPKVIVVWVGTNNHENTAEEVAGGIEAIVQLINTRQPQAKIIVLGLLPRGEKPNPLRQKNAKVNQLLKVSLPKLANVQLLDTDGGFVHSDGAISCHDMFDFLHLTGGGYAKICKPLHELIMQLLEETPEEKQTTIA
ABHD4 inh – ABHD4 inhibitors, primary screen, biochemical, fluorescence polarization, mouse; (Lyso)-N-acylphosphatidylethanolamine lipase (Mus musculus), Q8VD66; purified mABHD4, FP-Rh probe fluorescence polarization; inhibition, % at 8.92 µM; hit rate 0.54% among 370,000; AID 720543, 2013;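 active means inhibition exceeding the mean over every tested compound plus 3 SD, cut at about 30% in these data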;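 further: 0% = plate median of compound wells and 100% = S159A mutant with DMSO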
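Test system: mABHD4 protein | Buffer or medium: HEPES pH 7.0 buffer, 150 mM NaCl, 0.01% Pluronic F-127 | Probe or stimulus: FP-Rh fluorescent activity-based probe, added after compound pre-incubation | Timing: Pre-incubation 45 min, probe exposure 60 min, at 25 °C | Technique: Fluorescence polarization, excitation 525 nm, emission 598 nm, BODIPY TMR filters | Repeats: Single well per compound (singlicate)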
PAFAH1B3 FP inh – PAFAH1B3 enzyme inhibitors, primary screen, biochemical, fluorescence polarization, human | AID 492972, 2010 | Platelet-activating factor acetylhydrolase IB subunit alpha1 (Homo sapiens), Q15102 | hit rate 0.28% among 340,000 | recombinant PAFAH1B3, FP-rhodamine probe | inhibition, % at 3.39 µM;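 active means inhibition above the screen-wide average of all tested compounds plus 3 SD, cut at about 25% in these data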;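 further: 0% = enzyme with DMSO only and 100% = wells lacking PAFAH1B3 protein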
pPAFAH FP inh – pPAFAH enzyme inhibitors, primary screen, biochemical, fluorescence polarization, human; recombinant pPAFAH, FP-rhodamine probe fluorescence polarization; inhibition, % at 3.39 µM; hit rate 1.5% among 330,000; AID 463082, 2010;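 active means inhibition above the mean inhibition across the screen plus 3 SD, cut at about 25% in these data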;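 further: inhibitors block binding of the rhodamine activity-based probe so polarization drops; 0% = enzyme with DMSO and 100% = wells lacking pPAFAH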
PAFAH2 FP conf – PAFAH2 enzyme inhibitors, confirmation, biochemical, fluorescence polarization, human; AID 493030, 2011; shares compounds with PAFAH2 inh; inhibition, % at 3.39 µM; hit rate 65% among 2,300; recombinant PAFAH2, FP-rhodamine activity probe;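 active means mean inhibition over three repeats above a set limit taken from the earlier primary screen, cut at about 30% in these data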;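 further: inhibitor blocks binding of rhodamine activity probe so polarization falls; 0% = enzyme with DMSO and 100% = wells lacking PAFAH2 protein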
* marks the source's active call; other numbers are inactive results.

For CCOc1cccc(NC(=O)CSc2sc3c(O)cc(=O)[nH]c3c2C#N)c1 the results were PAFAH2 inh -1, HTRA1 inhibitor -46, PAFAH1B2 FP inh 1, ABHD4 inh -4, PAFAH1B3 FP inh 9 and pPAFAH FP inh 16.
For O=C(COC(=O)CC1CC2CCC1C2)Nc1ccccc1[N+](=O)[O-] (stereo unspecified) the results were PAFAH2 inh 66*, HTRA1 inhibitor -12, PAFAH1B2 FP inh 10, ABHD4 inh -4, PAFAH1B3 FP inh 14, pPAFAH FP inh 18 and PAFAH2 FP conf 59*.
For CC(C)C(=O)NC(=O)COC(=O)/C=C/c1cccs1 the results were PAFAH2 inh 53*, HTRA1 inhibitor 9, PAFAH1B2 FP inh 2, ABHD4 inh -4, PAFAH1B3 FP inh 7, pPAFAH FP inh 5 and PAFAH2 FP conf 42*.
Nc1cc(C(=O)OCC(=O)Nc2cccc(S(=O)(=O)N3CCOCC3)c2)ccc1Cl was read as PAFAH2 inh 65*, HTRA1 inhibitor -10, PAFAH1B2 FP inh -6, ABHD4 inh 3, PAFAH1B3 FP inh 2, pPAFAH FP inh 7 and PAFAH2 FP conf 58*.
For Cc1c(Cl)cccc1NC(=O)CSc1sc2c(O)cc(=O)[nH]c2c1C#N the results were PAFAH2 inh -1, HTRA1 inhibitor -39, PAFAH1B2 FP inh 8, ABHD4 inh -11, PAFAH1B3 FP inh 4 and pPAFAH FP inh 20.
Screening O=C(COC(=O)c1cccnc1Cl)Nc1ccc2c(c1)OCCO2 returned PAFAH2 inh 36*, HTRA1 inhibitor 13, PAFAH1B2 FP inh -1, ABHD4 inh -1, PAFAH1B3 FP inh 9, pPAFAH FP inh 6 and PAFAH2 FP conf 30*.
`O=C(COC(=O)c1ccc2ncsc2c1)Nc1ccccc1Br` gave PAFAH2 inh 63*, HTRA1 inhibitor 3, PAFAH1B2 FP inh 0, ABHD4 inh 3, PAFAH1B3 FP inh 6, pPAFAH FP inh -5 and PAFAH2 FP conf 43*.
`COC(=O)c1ccc2c(c1)NC(=O)c1ccccc1S2` gave PAFAH2 inh -2, HTRA1 inhibitor -4, PAFAH1B2 FP inh 5, ABHD4 inh -5, PAFAH1B3 FP inh 5 and pPAFAH FP inh 6.
Screening CSc1ccc(/C=C/C(=O)OCC(=O)NCC2CCCO2)cc1 (stereo unspecified) returned PAFAH2 inh 39*, HTRA1 inhibitor 5, PAFAH1B2 FP inh 3, ABHD4 inh 6, PAFAH1B3 FP inh 9, pPAFAH FP inh 5 and PAFAH2 FP conf 22.
Screening COc1ccc(S(=O)(=O)N2CCOCC2)cc1NC(=O)CN1CCCc2ccccc21 returned PAFAH2 inh 66*, HTRA1 inhibitor -4, PAFAH1B2 FP inh 2, ABHD4 inh -1, PAFAH1B3 FP inh 16, pPAFAH FP inh 2 and PAFAH2 FP conf 56*.
Screening O=C(c1ccc(S(=O)(=O)Nc2ccccc2)cc1)N1CCCC1 returned PAFAH2 inh 0, HTRA1 inhibitor 1, PAFAH1B2 FP inh 1, ABHD4 inh 1, PAFAH1B3 FP inh 4 and pPAFAH FP inh 17.
`O=c1oc(-c2ccc(Cl)cc2[N+](=O)[O-])nc2ccccc12` gave HTRA1 inhibitor -11 and ABHD4 inh 5.
CCn1c(COc2ccc(C)cc2)nnc1SCC(=O)Nc1ccc(C(=O)OC)cc1 was read as ABHD4 inh 1.
Screening CCC(=O)Nc1cc(C(=O)OCC(=O)c2ccccc2Cl)ccc1C returned PAFAH2 inh 42*, HTRA1 inhibitor 1, PAFAH1B2 FP inh 10, ABHD4 inh -10, PAFAH1B3 FP inh 5, pPAFAH FP inh -2 and PAFAH2 FP conf 32*.
`COc1ccccc1-n1c(SCC(=O)Nc2ccccc2F)nc2[nH]ncc2c1=O` gave PAFAH2 inh -1, HTRA1 inhibitor -2, PAFAH1B2 FP inh 3, ABHD4 inh 3, PAFAH1B3 FP inh 3 and pPAFAH FP inh 1.
`O=C(COC(=O)C1CC2CCCC(C1)C2=O)Nc1cccc(F)c1` (stereo unspecified) gave PAFAH2 inh 68*, HTRA1 inhibitor 0, PAFAH1B2 FP inh 7, ABHD4 inh 1, PAFAH1B3 FP inh 4, pPAFAH FP inh -4 and PAFAH2 FP conf 69*.
`COc1ccc(C(=O)OCC(=O)NCCCc2ccccc2)cc1[N+](=O)[O-]` gave PAFAH2 inh 30*, HTRA1 inhibitor 2, PAFAH1B2 FP inh 13, ABHD4 inh -6, PAFAH1B3 FP inh 4, pPAFAH FP inh 6 and PAFAH2 FP conf 12.
Screening CC(Oc1ccc(Br)cc1)c1nc2c3ccccc3nc(=S)n2[nH]1 (stereo unspecified) returned PAFAH2 inh -1, HTRA1 inhibitor -1, PAFAH1B2 FP inh -4, ABHD4 inh -6, PAFAH1B3 FP inh 3 and pPAFAH FP inh 8.
O=C(Cn1nnc(-c2ccc(N3CCOCC3)cc2)n1)c1ccccc1 was read as ABHD4 inh -2.
`CCCCCCn1ccc(=N)cc1` gave PAFAH2 inh 5, HTRA1 inhibitor -2, PAFAH1B2 FP inh -2, ABHD4 inh -3, PAFAH1B3 FP inh -3 and pPAFAH FP inh 1.
Screening Cc1ccc2c(c1)N(CCCC(=O)N(C)Cc1ccccc1Cl)C(=O)CO2 returned ABHD4 inh 0.
CCc1cccc(CC)c1NC(=S)NCCc1c(C)[nH]c2ccccc12 was read as PAFAH2 inh 9, HTRA1 inhibitor -6, PAFAH1B2 FP inh 2, ABHD4 inh 4, PAFAH1B3 FP inh -1 and pPAFAH FP inh 9.
`CCOc1ncccc1C(=O)OCC(=O)Nc1cc(S(=O)(=O)N2CCCCC2)ccc1Cl` gave PAFAH2 inh 68*, HTRA1 inhibitor -12, PAFAH1B2 FP inh 1, ABHD4 inh 9, PAFAH1B3 FP inh 4 and PAFAH2 FP conf 55*.
`CCCC[C@@H]1C(=O)N2N=Cc3cc(C)c(C)cc3[C@H]2N2N=Cc3cc(C)c(C)cc3[C@@H]12` gave ABHD4 inh -12.
`O=C(COC(=O)c1cccs1)NCCCc1ccccc1` gave PAFAH2 inh 47*, HTRA1 inhibitor 1, PAFAH1B2 FP inh 4, ABHD4 inh 0, PAFAH1B3 FP inh 1, pPAFAH FP inh 5 and PAFAH2 FP conf 28.
`COc1ccc(C(=O)CSc2nc(C)cc(C)n2)cc1C` gave PAFAH2 inh 42*, HTRA1 inhibitor -6, PAFAH1B2 FP inh 3, ABHD4 inh 9, PAFAH1B3 FP inh 6, pPAFAH FP inh 11 and PAFAH2 FP conf 2.
Screening COc1ccc(S[C@]2(C(=O)N3CCN(C(C)=O)CC3)CC(=O)N(C(=O)C3CC3)[C@@H]2c2ccc(OC)cc2)cc1 returned ABHD4 inh 3.
